# Assay outcomes (PubChem BioAssay)
# INS promoter inh: TRM-6 insulin promoter activity inhibition; TRM-6 cells (human fetal islet line), insulin promoter-eGFP reporter, imaging; reporter expression induced with tamoxifen; inhibition, % at 2 µM; actives 0.9% (n = 130,000); AID 1273;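 active means inhibition above the mean plus 3 SD, with well images judged a real hit on visual review, cut at about 60% in these data, passing the limit was not always enough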
# NPY1 pot ag: human NPY-Y1 potentiation or agonism, primary screen; NPY-Y1 expressing cells, potentiator/agonist activation; activation, % at 3.6 µM; AID 1304; actives 0.37% (n = 220,000); P25929; in the data active means activation above about 33%, passing the limit was not always enough;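 further: cells stimulated with NPY at EC10 then isoproterenol at EC100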
# Target sequence (P25929 whole entry, looked up): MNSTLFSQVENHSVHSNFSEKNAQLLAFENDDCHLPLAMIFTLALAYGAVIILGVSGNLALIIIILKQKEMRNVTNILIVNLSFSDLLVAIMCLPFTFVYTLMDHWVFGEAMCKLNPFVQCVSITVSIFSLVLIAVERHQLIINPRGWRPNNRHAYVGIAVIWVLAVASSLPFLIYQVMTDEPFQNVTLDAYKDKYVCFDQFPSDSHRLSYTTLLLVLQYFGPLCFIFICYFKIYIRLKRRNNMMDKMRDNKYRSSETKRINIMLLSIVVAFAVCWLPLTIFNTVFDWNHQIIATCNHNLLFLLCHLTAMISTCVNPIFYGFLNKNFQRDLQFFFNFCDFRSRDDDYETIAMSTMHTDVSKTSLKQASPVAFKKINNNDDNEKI
# Ins promoter up: MIN6 insulin promoter up-regulation; MIN6 insulin promoter-GFP reporter, high-content imaging; active compounds read high; z-score at 5 µM; actives 0.3% (n = 190,000); AID 1625;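 active means z-score above 3 at 5 µM with at least 500 cells counted in the well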
# NPY-Y2 PAM-ag: human NPY-Y2 potentiation or agonism, primary screen | P49146 | cells expressing NPY-Y2, potentiator/agonist read-out | activation, % at 3.6 µM | actives 0.45% (n = 220,000); in the data active means activation above about 27%;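 further: cells stimulated with NPY near EC25 plus isoproterenol at EC100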
# NPY-Y2 antag: antagonists of human neuropeptide Y receptor Y2. NPY-Y2 expressing cells, antagonist mode. inhibition, % at 2.7 µM. actives 0.99% (n = 140,000). AID 793; in the data active means inhibition above about 17%
# NPY Y1 blocker: antagonists of human neuropeptide Y receptor Y1 | inhibition, % at 3.6 µM | HEK293-CNG Y1 cells, membrane potential fluorescence; NPY at EC95, then isoproterenol | actives 1% (n = 200,000) | P25929;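 active means inhibition above the campaign mean inhibition of all tested compounds plus 3 SD, cut at about 20% in these data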
#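 Material: HEK293 Y1/CNG channel cell line; also added: NPY (25 nM), isoproterenol (1 µM), Ro 20-1724 (25 µM); doses: one concentration, 3.6 µM, in 0.4% DMSO; schedule: compound incubation 1 h at room temperature, readout 45 min post-stimulation; technique: membrane potential fluorescence; measure: fluorescence ratio normalized to % inhibition between controls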
# Numbers stand for hits; . = inactive; ? = inconclusive; / = not tested or not shown. An excerpt weighted towards active compounds, which were near 2.5% of everything screened.
SMILES,INS promoter inh,NPY1 pot ag,Ins promoter up,NPY-Y2 PAM-ag,NPY-Y2 antag,NPY Y1 blocker
O=C(c1cnccn1)N(Cc1cccs1)C1(C(=O)NC2CCCC2)CCCCC1,.,.,.,.,25.8,42.4
Cc1nc(-c2ccccc2)sc1C(=O)CSc1ccccc1,.,.,.,.,24,21
C=CCNC(=O)c1c(C(F)(F)F)nn(C)c1Cl,/,.,.,.,/,.
CC(C)OCCCn1c(=N)c(C(N)=S)cc2c(=O)n3ccccc3nc21,/,.,.,.,.,.
NS(=O)(=O)c1ccc(CNC(=S)NC2CCCC2)cc1,.,.,.,.,/,.
Cc1ccccc1NC(=S)N(Cc1ccccc1)Cc1cccs1,/,.,.,.,/,22
CCn1c(/C=C/N(C)c2ccccc2)[n+](CC)c2ccc(Cl)cc21,.,.,?,.,31,26
NCC(=O)Nc1ccc(Cl)cc1C(=O)c1ccc[nH]1,/,.,.,.,/,/
COc1cccc(Nc2nc3ccc(OC)cc3s2)c1,71.4,.,.,.,/,.
CCN1C(=O)C(CC(=O)Nc2ccc(OC)cc2)N(Cc2ccc3c(c2)OCO3)C1=S (configuration not stated),.,.,.,.,.,.
O=C(c1cc([N+](=O)[O-])ccc1N1CCCC1)N1CCCC1,.,.,3.1,.,/,.
O=S(=O)(Nc1ncnc2sc3c(c12)CCC3)c1cc(F)ccc1F,/,.,.,.,/,/
COc1ccc(OC)c(C(c2nnnn2C2CCCC2)N2CCc3ccccc3C2)c1 (configuration not stated),/,.,.,.,18,21
O=C(CCC(=O)OCC(=O)c1ccc(Br)cc1)Nc1ccc(Br)c2cccnc12,.,.,.,.,.,.
CCOC(=O)c1c(C)oc2ccc(O)c(CN(C)C)c12,.,61,.,53,.,.
CCOC(=O)N(C)OC(=O)Nc1ccc(Cl)c(Cl)c1,.,.,.,.,.,.
C/C(=N\NC(=O)CCCNc1ccc(C)cc1)c1ccccn1,64,.,.,.,.,.
CCN(C(=O)c1cn(C)c(=O)c2cc(OC)c(OC)cc12)c1ccccc1C,81,.,.,.,.,.
Cc1ccccc1/C=N/NC(=O)Cn1cnc([N+](=O)[O-])n1,.,111.5,.,.,.,.
CC(Oc1ccc(F)cc1)C(=O)NN (configuration not stated),.,.,.,.,.,.
CC(C)(C)OC(=O)N1CCC(c2c(C(=O)O)cnn2-c2ccc(Cl)cc2)CC1,.,.,.,.,.,.
CCn1cc([N+](=O)[O-])c(C(=O)Nc2ccn(Cc3ccccc3F)n2)n1,.,.,.,.,.,.
CC(C)CCOC(=O)/C(=C/c1ccco1)NC(=O)/C=C/c1ccccc1,.,.,.,.,18,21
NC(=O)c1ccccc1N/C=C/C(=O)c1ccc(F)cc1,.,.,.,.,.,.
N#Cc1nc(-c2ccco2)oc1N1CCN(c2ccccc2)CC1,.,.,.,.,.,26
SMILES,INS promoter inh,NPY1 pot ag,Ins promoter up,NPY-Y2 PAM-ag,NPY-Y2 antag,NPY Y1 blocker
O=C(CSc1nnnn1C1CCCCC1)Nc1ccccc1N1CCOCC1,.,.,.,.,/,.
COc1ccnc(Oc2ccccc2)c1C(=O)N/C=N/OCc1ccccc1F,/,.,.,.,/,.
c1ccc(-c2nc(-n3nc4ccccc4n3)nc3ccccc23)cc1,.,.,.,.,26.5,.
COc1ccc(CC(=O)Nc2nnc(C(C)(C)C)s2)cc1OC,.,.,.,.,/,.
COC(=O)c1[nH]c2ccccc2c1NC(=O)CN1CCN(C/C=C/c2ccccc2)CC1,.,.,.,.,.,.
O=C(c1ccc(S(=O)(=O)Nc2ccc(F)cc2)cc1)N1CCN(c2ccccn2)CC1,.,.,.,.,/,.
CCCOc1ccc(N2C(=O)CC(NCc3ccncc3)C2=O)cc1 (configuration not stated),.,.,.,.,.,.
CC1CCCC(C)N1/N=C/c1ccccc1C(=O)O (configuration not stated),72,.,.,.,/,.
CCN(CC)CCCN1CC(O)=C(c2nc3ccccc3s2)C1=N,65.7,.,.,.,.,.
O=S(=O)(NCc1ccc2c(c1)OCO2)c1ccc2oc3ccccc3c2c1,.,.,/,.,19.3,21.2
CC1(C)OC1COc1c2ccoc2cc2oc(=O)ccc12 (configuration not stated),/,.,.,.,/,.
CCCCn1c(NCc2ccc3c(c2)OCO3)nc2ccccc21,.,.,.,.,.,20
CCOC(=O)c1ccc(S(=O)(=O)NNC(=O)COc2ccc(C)cc2)cc1,.,.,.,.,.,.
N#CCSc1ccc(-c2nc3ccccc3[nH]2)cn1,90,.,/,.,/,.
CSC1=NCCN1C(=O)Cc1cccs1,/,.,.,.,.,.
O=C(Nc1ccc(O)cc1)c1cccc(Oc2ccc([N+](=O)[O-])cc2)c1,.,.,.,.,/,.
C=C1CC(C)OC(c2ccccc2OCC(O)CN2CCCCC2)C1 (configuration not stated),.,75.4,.,69.8,.,.
O=C(COC(=O)c1ccc(NS(=O)(=O)c2cccs2)cc1O)NCc1ccccc1,.,.,.,.,/,.
O=C(Nc1ccc(Cl)cc1)c1csc(-c2ccncc2)n1,/,.,.,.,/,.
O=C(c1cccc(-c2ccc(O)cc2)c1)N1CCN(c2ccc(F)cc2)CC1,68,.,.,.,/,.
Cc1cccc(C(C)(C)C)c1OCCn1ccnc1,89.0,.,/,.,.,.
CCCCCCc1cc2cc(-c3nnc(-c4ccccc4OC)o3)c(=O)oc2cc1O,.,.,8.91,.,.,.
CN1CCN(Cc2nc(N)nc(Nc3ccc4c(c3)OCCO4)n2)CC1,/,.,4.7,.,.,.
COc1ccc(CNC(=O)C2CCN(S(C)(=O)=O)CC2)c(OC)c1,.,.,.,.,/,.
NC(=O)COC(=O)c1cccc(S(=O)(=O)N2CCCCC2)c1,.,.,.,.,/,.
COC(=O)c1cc2c(ccn2-c2ccc(F)cc2)n1C(C)C,.,.,.,.,21,35
Cc1ccc(C(=O)NNC2CC(=O)N(c3ccc4c(c3)OCCO4)C2=O)cc1 (configuration not stated),85.0,.,/,.,/,.
CCC(C)NC(=O)Cn1nc([N+](=O)[O-])c(Cl)c1C (configuration not stated),.,.,.,.,.,.
